In the EternaBench riboswitch data:

Tested on: MS2 coat protein
Test: apparent Kd, MS2 coat protein; higher = weaker binding; RNA-MaP array; FMN 200 µM where present
Procedure, shortened: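 Apparent Kd: the median of filtered binding-curve fits from single clusters. Designs were transcribed on Illumina sequencing-chip clusters by stalled E. coli RNA polymerase and titrated with SNAP-549-labelled MS2 coat protein from 0.7 or 1.5 nM, doubling to 3 µM, in 100 mM Tris-HCl pH 7.5, 80 mM KCl, 4 mM MgCl2, BSA, DTT, yeast tRNA and Tween-20. Each series ran without and then with constant ligand, and green signal was normalised to red-channel RNA signal and control-cluster median Fmax.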

[1] = designed as: OFF switch for flavin mononucleotide, no ligand
[2] = ligand present: flavin mononucleotide, designed as: OFF switch for flavin mononucleotide
[3] = designed as: ON switch for flavin mononucleotide, no ligand
[4] = ligand present: flavin mononucleotide, designed as: ON switch for flavin mononucleotide

Row | Sequence | apparent Kd [1] | apparent Kd [2] | apparent Kd [3] | apparent Kd [4]
1 | ACUAGAUGAGGAUAUGCAUAUUUUCGUGUUCUUCUAGAUUAACAUGAGGAUCACCCAUGUAGAAGGCGUCUGGC | 18.6 nM | 33.8 nM | – | –
2 | AAAAAGUCAGGAUAUGUCAAAGGUCACGAAAGUGACAAAGGACAGAAGGGACAUGAGGAUCACCCAUGUAAAAA | 30.2 nM | 46.1 nM | – | –
3 | GCAUGCAUAGCGAUAUGAUCGAGAGAUCAUGUCGCUAAAUUUAGAAGGACAUGAGGAUCACCCAUGUAGGAUAUGGGAGCAUGU | – | – | 92.1 nM | 15.4 nM
4 | CGGCCGUAAGGAUAUACAUGAGGAUCACCCAUGUAUGGAAUAGCAUGAGGCGGCCCAGGUAGAAGGUAUGCCCG | 20.8 nM | 30.5 nM | – | –
5 | UACAAUCUAUCUGAGGAUAUCAUGCAUUACACAUGAGGAUCACCCAUGUGCAGGAAAACUGCAUAUGAGAAGGCAGAUAGAUUGU | – | – | 561 nM | 23.8 nM
6 | UUUUGACAUGAGGAUCACCCAUGUGAGGAUAUGGAGCGCGACCGCGCGGUCGCGUACACCAGAAGGCGCAGGAA | 40.3 nM | 70.8 nM | – | –
7 | UCGAGUGGUUAGGAUAUCAUUGGUGCAUAUCAUUGAGAAGGAACUACAUGAGGAUCACCCAUGUGGCAGUGAUA | 28.2 nM | 126 nM | – | –
8 | UCAGGCUUCGAGAAGGACAUGAAUCGUAGCAUUGCUACGAUCAAAGAUACAUGAGGAUCACCCAUGUAGGAUAUCGGAGUCUGC | 5.75 nM | 7.63 nM | – | –
9 | AGCUAGUCAGGAUAUACGAACAUGUCAAAAGACGUGAAGGGACAUGAGGAUCACCCAUGUAGAAGGGACUAGCA | 40 nM | 170 nM | – | –
10 | GGUACGCAUGUAGGAUAUCGAGCUCAAAGAGCUCGAGAAGGACAUGAGGAUCACCCAUGUCCUCACAGACAGUGAGGGCGUACC | 18 nM | 26.5 nM | – | –
11 | AUACGUGAGAAGGAUAUCACUCGCCAGAGGCGAUGAGAAGGUUUCACAUGAGGAUCACCCAUGUGCUCUUCUAG | 32 nM | 75.1 nM | – | –
12 | UGCUACGUUUCGUAGCAGUGUCAUCGAGAAGGCCCUGACAUGAGGAUCACCCAUGUUGUUACAUGGGAGGAUAUCGAUGAUACG | – | – | 12 nM | 4.9 nM
13 | AUACAUGAGGAUCACCCAUGUAAUUAAUUAAUUAAUAAGAUCUAGGAUAUCAGCUCGAUUAGAGCUGAGAAGGAGAUCACAUGU | – | – | 24.2 nM | 14.6 nM
14 | GUGUACAGAGGAUAUACACGAGGAGUUACGAAAGUAACUUCACAUGAGGAUCACCCAUGUAGAAGGCUGUACAC | 25.3 nM | 36.6 nM | – | –
15 | UAAAUCUUGUAAGGAUAUACACGAGAUUCAAGUGUAGAAGGUACUUACAUGAGGAUCACCCAUGUAUACAUGGAUAAUAUAUAU | – | – | 206 nM | 32.2 nM
16 | AAAACGCAAGGAUAUACAUGAGGAUCACCCAUGUAGACAAUAUAAAGGGUCUCACCAUGUAGAAGGUGCUACCC | 21.3 nM | 16.5 nM | – | –
17 | CUAGUACAUGAGGAUCACCCAUGUCAGGAUAUUGGAUAUGACAUGGAAAACAUGUUAACAAGAAGGGACUAUAG | 245 nM | 209 nM | – | –
18 | UAAACGUUCUAGAAGGUGCUUUUGUUAAACAAGCAAGGAUAUAGACAUGAGGAUCACCCAUGUCUUUUAGACAUCGACAUACUU | 6.9 nM | 8.03 nM | – | –
19 | GCAACGCCUGACAUGAGGAUCACCCAUGUUAGAUUGUUAUGUCAGGAUAUAGUCUCGAAACGAGACUAGAAGGGAUAUGUUGCU | – | – | 888 nM | 122 nM
20 | CAAAGUAGCACAGGAUAUCAUACAUGAGGAUCACCCAUGUCAAGAAGCAAAUGAGAAGGGUGCAGACGGUGUUGGAGCGGUUGC | – | – | 68.6 nM | 7.02 nM
21 | UCAUUUCUGUAAGGAUAUUUAAACAUGACGAUACAUGAGGAUCACCCAUGUAAAGAAGGUACAAAUACAUAUAAUGCAAUGUUC | 7.55 nM | 7.39 nM | – | –
22 | GGGCUGGUAACAGGAUAUCGUGCCUGGCCGGAUUACAUGAGGAUCACCCAUGUCGUUGGAACCAACGAGAAGGGUUGCCUCCCA | – | – | 371 nM | 102 nM
23 | AGCAUGUGAGGAUAUGUGACCCUCGUCCUAAGGACAAGGGAAUAGAAGGCACAUGAGGAUCACCCAUGUGAUGA | 54.6 nM | 168 nM | – | –
24 | AAGAGCGAUUCUCCCUUCCUACAUGAGGAUCACCCAUGUACGAGAAGGCGCCGUGUAUACAACGGUGAGGAUAUCGUGCGUUAC | 4.64 nM | 4.91 nM | – | –

Row | Sequence | apparent Kd [1] | apparent Kd [2] | apparent Kd [3] | apparent Kd [4]
25 | CGCGAACAUGAGGAUCACCCAUGUGAAAAACAUAGAGGAUAUGUCGCAUGCGUGUAAAAGACAGAAGGCUAUCGCG | – | – | 76.7 nM | 27.9 nM
26 | UCCUCGAUGUAGAAGGCCGCGUCCGGCUCACGCGGAGGAUAUACAUGAGGAUCACCCAUGUGUUUGUGGCUAAUAUGGUACGAA | 159 nM | 18.2 nM | – | –
27 | GGAAGAAUGAUACCUUUUUAUUACAUGAGGAUCACCCAUGUGCAGGAUAUCGAUUAUUAUAGUUUCGAGAAGGGCAAGAAUUGU | 19.7 nM | 52.4 nM | – | –
28 | GGGUACAUGGGAGGAUAUCCUCAAGAGACAUGAGGAUCACCCAUGUAUUAUAAGCCUAAUGGCAUGGAGAAGGCCCAUGUACCG | – | – | 397 nM | 69.7 nM
29 | GGGUUUGGUGUGAGGAUAUCGGGCCCGAAAGGGUUUGAGAAGGCACAUGAGGAUCACCCAUGUAAGCCGGGCCC | 22.8 nM | 17.2 nM | – | –
30 | GGGUACAUAGGAGGAUAUCAUGUAAAUACAUGAGGAUCACCCAUGUCGAUGGAGACAUCGGAGAUUGAGAAGGCCGAUGUACCG | – | – | 240 nM | 10.6 nM
31 | GCUGGUCAAGGAUAUGCAAUCGUGCUUCGGCACGUAAGAUCACAUGAGGAUCACCCAUGUAGAAGGUGACCAGC | 22.5 nM | 59.8 nM | – | –
32 | ACCUUACUGGUCAGGAUAUACAGUCUUUGGUGUGUGUAGAAGGGACAUGAGGAUCACCCAUGUAGGUUGCAGCA | 70 nM | 62.7 nM | – | –
33 | AUUAUUUAUAGUUAUUUUUAUUUUACAGAAGGUGAAUUAUUUACAUGAGGAUCACCCAUGUUCUUCAAGGAUAUGUUGUUAUAC | – | – | 49.4 nM | 22.1 nM
34 | AGCACGAAAGUGCAACGAUGUACGAGAAGGACAUGAGGAUCACCCAUGUAUGCAGUAACUGCUAUGUAGGAUAUCGUACAUCGA | 7.57 nM | 9.94 nM | – | –
35 | GGAUCGAGUGUGAGGAUAUGCUGGUCCUUGGAUCAGCAGAAGGCACAUGAGGAUCACCCAUGUGGUAACGGUCC | 190 nM | 537 nM | – | –
36 | GAUAGAGAGCAGGAUAUCUUGGGUAAGUAUCGUAGAGAAGGGCUCACAUGAGGAUCACCCAUGUGGUCCAAGAU | 14.2 nM | 32.6 nM | – | –
37 | GUGCACAUUCGAGGAUAUCGGAGAGAGAUCCUUCGAGAAGGCGAUUCAUGCUGUAUUAUUCUGGACAUGAGGAUCACCCAUGUG | – | – | 230 nM | 101 nM
38 | GUUUCUAUAUGUUUUAUUUAACAGUCAGAAGGUGAUACUACGACAUGAGGAUCACCCAUGUAAUUCAAGGAUAUGAACUUAAUC | – | – | 1060 nM | 517 nM
39 | UUUGUCAUCGAGAAGGCCUCAACAUGAGGAUCACCCAUGUUGUAAUAUGGGAGGAUAUCGAUGAUACAGCUACGUUUCGUAGGG | – | – | 18.1 nM | 5.6 nM
40 | GGUCUGACAUAAGGAUAUGCUCAGGAAUACUGAGCAGAAGGUAUGUGAAAACAUGAGGAUCACCCAUGUGAUCAAUACAGACCA | – | – | 18 nM | 20.9 nM
41 | CUUGUUGUCGAGGAUAUGCACCAGCUCACUGACGCAGAAGGCGACACAUGAGGAUCACCCAUGUCAGUUCGCGU | 37.4 nM | 225 nM | – | –
42 | UUGCCUGCGUGUCGCCGGUUUGGACAGGAUAUCCACAUGAGGAUCACCCAUGUCUAACAAAAUACGGAGAAGGGUCCUAGCGGU | – | – | 39 nM | 6.55 nM
43 | GUCAGCUCGUGAGGAUAUACAUGUGCUGGAGACAGCACUAAAGAUUUCACAUGAGGAUCACCCAUGUAGAAGGCACGAGCUGAU | 16.4 nM | 37.4 nM | – | –
44 | AGCAUGUUUACAUGAGGAUCACCCAUGUUUUUUUAGGAUAUCAGAAGGUACAAUUUGUGUUAGAGUAAGGAUAUGAUAUAUGCG | – | – | 12.6 nM | 8.88 nM
45 | GGACGUCACAUCUACAUGAGGAUCACCCAUGUCAAAAGACAUGAGGAUAUGCAUCCUAAUUGGAUGCAGAAGGCAUGGACGUCC | – | – | 1200 nM | 70.2 nM
46 | AAUAACAGAGGAUAUACUGUUUUAUGUGUUUGUUAUUUUAAACAUGAGGAUCACCCAUGUAGAAGGCUGAAUAA | 22.5 nM | 21.7 nM | – | –
47 | AAUUAUUAUUGAGGAUAUCGUAUUGAAACAAUAUGAGAAGGCGGGAUAAACAUGAGGAUCACCCAUGUGAGCCUGAUGCUUGUG | 16.3 nM | 15.6 nM | – | –
48 | AUGGACGUCGUAGGAUAUGUAGGAUUCUCGUACAUGAGGAUCACCCAUGUUGACGUCGAGGACGGACAGAAGGGCGGUGUCCAU | – | – | 42.3 nM | 8.01 nM
